# Compound activity (PubChem)
# An excerpt weighted towards active compounds, which were near 5.8% of everything screened.
# IDH1 mut inh: blocks human IDH1 R132H reductase activity; AID 624101; inhibition, % at 10 µM; diaphorase/resazurin fluorescence, 60 min; 70,000 compounds, 0.18% hits; in the data active means inhibition above about 34%; inconclusive means no clear call, values can overlap the other calls; inactive means below about 11%;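 further: 0% = DMSO and 100% = no enzyme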
# Target sequence (O75874 whole entry R132H): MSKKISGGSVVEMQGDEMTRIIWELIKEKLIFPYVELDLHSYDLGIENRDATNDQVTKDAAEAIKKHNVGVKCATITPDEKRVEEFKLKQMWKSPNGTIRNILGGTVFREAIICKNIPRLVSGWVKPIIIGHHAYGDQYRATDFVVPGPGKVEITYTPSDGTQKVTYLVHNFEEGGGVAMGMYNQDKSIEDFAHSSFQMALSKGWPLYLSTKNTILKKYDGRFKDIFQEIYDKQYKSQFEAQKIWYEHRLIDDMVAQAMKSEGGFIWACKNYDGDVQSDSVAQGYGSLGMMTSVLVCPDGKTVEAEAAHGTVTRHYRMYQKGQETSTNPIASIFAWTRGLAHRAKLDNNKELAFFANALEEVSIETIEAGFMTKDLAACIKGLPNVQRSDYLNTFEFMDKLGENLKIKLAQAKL
# T cruzi growth-1: blocks T. cruzi growth in NIH3T3 culture; T. cruzi beta-gal in NIH3T3, GalScreen luminescence, 90 h; 77,000 compounds, 5.9% hits; inhibition, % at 8.34 µM;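 active means mean inhibition above about 93%, with at least 55% of replicates each passing it, limit read from the data, passing the limit was not always enough; inconclusive means only one of those two conditions holds; inactive means neither condition holds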
# GASC1 inh: inhibitors of human demethylase GASC-1 KDM4C; GST-KDM4C 2-372, H3K9me3 peptide, LANCE TR-FRET; 96,000 compounds, 0.15% hits; Q9H3R0; inhibition, % at 12.5 µM;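 active means mean replicate inhibition above about 25%, with at least 55% of replicates also reaching it, limit read from the data, passing the limit was not always enough; inconclusive means only one of those two conditions met; inactive means neither condition met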
# Target sequence (Q9H3R0 2-372 limits assumed): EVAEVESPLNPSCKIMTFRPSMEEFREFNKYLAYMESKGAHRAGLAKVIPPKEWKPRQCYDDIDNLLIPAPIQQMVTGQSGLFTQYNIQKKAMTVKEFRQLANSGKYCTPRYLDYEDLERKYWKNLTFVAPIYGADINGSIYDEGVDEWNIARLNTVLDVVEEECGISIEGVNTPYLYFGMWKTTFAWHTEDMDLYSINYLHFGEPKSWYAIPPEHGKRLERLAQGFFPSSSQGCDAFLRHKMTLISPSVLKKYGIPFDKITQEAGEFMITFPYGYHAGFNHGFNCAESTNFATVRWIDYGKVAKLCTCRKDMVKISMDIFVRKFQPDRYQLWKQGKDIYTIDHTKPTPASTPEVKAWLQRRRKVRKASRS
#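 Test system – GST-tagged GASC-1 (JMJD2C) catalytic fragment, aa 2-372 · Medium – HEPES buffer, pH 7.5, plus ascorbate · Reagent – H3K9me3 peptide with Fe(II)/2OG · Compound – one test concentration per compound · Timing – 30 min reaction, 60 min detection, RT · Technique – TR-FRET with Eu antibody and ULight streptavidin, EDTA stop · Read-out basis – inhibition from TR-FRET ratio decrease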
# Pf Dd2 growth: P. falciparum Dd2 growth inhibition; AID 1159554; SYBR Green, 72 h; active compounds read low; 94,000 compounds, 2.3% hits; activity change, % at 10 µM; in the data active means activity change below about -80%; inconclusive means no clear call, values can overlap the other calls
# T cruzi growth-2: inhibitors of T. cruzi proliferation. AID 651739. 5,600 compounds, 72% hits. T. cruzi beta-gal in NIH3T3, GalScreen luminescence, 90 h. shares compounds with T cruzi growth-1. inhibition, % at 8.35 µM;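 active means mean replicate inhibition above about 95% and at least 55% of replicates individually reaching it, limit read from the data; inconclusive means only one of the two criteria is met; inactive means neither criterion is met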
# T cruzi growth-3: blocks T. cruzi growth in NIH3T3 host cells. inhibition, % at 2.09 µM. 5,600 compounds, 21% hits. T. cruzi beta-gal in NIH3T3, GalScreen luminescence, 90 h. AID 651740. shares compounds with T cruzi growth-1;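 active means mean inhibition above about 95%, with at least 55% of replicates also reaching it, limit read from the data; inconclusive means meets just one of the two conditions; inactive means meets neither condition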;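 further: plate controls were neutral control median for no effect and positive control median for full effect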
# 3T3 cytotox: kills mouse NIH/3T3 fibroblasts; shares compounds with T cruzi growth-1; NIH/3T3 viability, CellTiter-Glo ATP luminescence, 90 h; cytotoxicity (signal decrease), % at 8.35 µM; 5,600 compounds, 14% hits;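 active means mean signal decrease across replicates above about 35% based on untreated-well scatter, with enough replicates individually passing, limit read from the data; inconclusive means no rule stated though some were filed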;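 further: 0% = median of neutral control wells and 100% = median of positive control wells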
# NIH3T3 tox 2: kills mouse NIH/3T3 fibroblasts; shares compounds with T cruzi growth-1; NIH/3T3 viability, CellTiter-Glo ATP luminescence, 90 h; inhibition, % at 24.9 µM; 5,600 compounds, 56% hits;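 active means mean loss of cell viability signal at or above a set limit, and enough replicates individually reaching it; inconclusive means meets only the mean limit or only the replicate share; inactive means meets neither condition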;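 further: 0% = median of neutral control wells and 100% = median of positive control wells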
# Numbers without * were called inactive; ? = inconclusive; nt = no result given; ! = a repeat was not active.
SMILES,IDH1 mut inh,T cruzi growth-1,GASC1 inh,Pf Dd2 growth,T cruzi growth-2,T cruzi growth-3,3T3 cytotox,NIH3T3 tox 2
COC(=O)c1ccc(Cl)c(NC(=O)CN(c2cccc(Cl)c2)S(C)(=O)=O)c1,3.3,nt,nt,nt,nt,nt,nt,nt
COc1ccc(C2C(C(=O)Nc3ccccc3)=C(C)Nc3ncnn32)cc1O (centres undefined),0.4,nt,nt,nt,nt,nt,nt,nt
COc1ccc(CN(C)C[C@@H]2OCCCC[C@H](C)Oc3ccc(NC(=O)Nc4ccc(F)cc4)cc3C(=O)N([C@@H](C)CO)C[C@@H]2C)cc1,nt,73.2,0.6,?,nt,nt,nt,nt
C=CCOC(=O)[C@H]1[C@@H]2C(=O)O[C@@H](c3ccccc3)[C@@H](c3ccccc3)N2[C@@H](c2ccc(OCCOC(=O)[C@H]3C[C@H]4C(=O)N[C@@H](Cc5ccccc5)C(=O)N4[C@H]3c3ccc(O)cc3)cc2)[C@]12C(=O)Nc1ccccc12,0.5,nt,nt,nt,nt,nt,nt,nt
Cn1cnc(S(=O)(=O)N2CC[C@@H]3[C@@H](CO)Nc4ccc(-c5ccccc5)cc4[C@@H]32)c1,nt,104.4*,-2.1,-45.9,96.3*,86.4,-13.4,-7.6
O=C(c1ccccc1)N1CC[C@H]2[C@H](CO)Nc3ccc(-c4ccccc4F)cc3[C@H]21,nt,108.4*,-0.1,-17.1,97.7*,88.8,13.8,22.9
COc1cccc(-c2ccc3c(c2)O[C@@H](CN(C)C(=O)C2CCCCC2)[C@H](C)CN([C@@H](C)CO)S3(=O)=O)c1,nt,111.8*,-1.3,-67.5,105.2*,73.6,18.7,90.0*
C[C@@H]1CN([C@H](C)CO)S(=O)(=O)c2ccc(-c3ccncc3)cc2O[C@@H]1CN(C)C(=O)c1cccc(F)c1,0.7,104.3*,0.5,-21.1,88.9,53.8,9.2,55.2*
O=C(Nc1ccc(C(F)(F)F)cc1)Nc1ccc2c(c1)[C@H]1C[C@H](CC(=O)N3CCc4ccccc4C3)O[C@@H](CO)[C@H]1O2,1.0,140.5*,1.6,-53.3,95.7*,87.0,4.4,102.6*
C[C@H]1CN([C@@H](C)CO)C(=O)c2cc(C#Cc3ccccn3)cnc2O[C@@H]1CN(C)Cc1ccccc1,0.0,121.1*!,-0.2,-42.5,106.9*,24.6,-3.7,-6.3
C[C@H]1CN([C@@H](C)CO)C(=O)c2cccc(NC(=O)Nc3ccc(F)cc3)c2O[C@@H]1CN(C)Cc1ccc(-c2ccccc2)cc1,3.2,71.1,-0.9,1.6,nt,nt,nt,nt
Cc1cccc(-c2ccc([C@@H]3[C@@H](CO)N4CCCCN(S(=O)(=O)c5cn(C)cn5)C[C@@H]34)cc2)c1,nt,?,-0.5,-1.0,83.3,-22.4,31.5,81.6*
O=C(c1cccc(F)c1)N1CC[C@@H]2[C@@H](CO)Nc3ccc(-c4cccc(F)c4)cc3[C@@H]21,nt,15.7,-2.2,-20.3,nt,nt,nt,nt
COc1ccc2c3c(n(C)c2c1)[C@H](CO)N(C(=O)CN(C)C)CC31CN(C(=O)C2CCC2)C1,nt,nt,1.9,15.5,nt,nt,nt,nt
COc1ccccc1CNC(=O)C[C@@H]1CC[C@@H]2[C@H](COC[C@H](O)CN2Cc2cccc(-c3ccncc3)c2)O1,nt,117.4*,3.0,nt,82.7,73.0,-12.1,55.4*
COc1ccc(S(=O)(=O)N2CCOCC2)cc1C(=O)NCCN1CCOCC1,-0.3,nt,nt,nt,nt,nt,nt,nt
C[C@@H]1CCCCO[C@H](CN(C)C(=O)Nc2cccc3ccccc23)[C@@H](C)CN([C@H](C)CO)C(=O)c2cc(NC(=O)Nc3cccc4ccccc34)ccc2O1,-3.7,8.3,0.6,-48.0,nt,nt,nt,nt
CC(C)n1nnc(CC(=O)NN)n1,-0.2,nt,nt,nt,nt,nt,nt,nt
C[C@@H]1CCCCO[C@@H](CN(C)Cc2ccc(C(F)(F)F)cc2)[C@@H](C)CN([C@@H](C)CO)C(=O)c2cc(NS(=O)(=O)c3ccc(Cl)cc3)ccc2O1,nt,97.1*,-0.8,-33.2,87.3,112.6*,27.7,102.5*
O=C(C1CCCC1)N1CCCCN2[C@H](CO)[C@@H](c3ccc(-c4ccncc4)cc3)[C@H]2C1,nt,?,nt,45.2,55.2,36.0,10.7,18.6
C[C@H]1CN([C@@H](C)CO)C(=O)c2cc(C#Cc3ccccn3)cnc2O[C@H]1CN(C)Cc1ccncc1,3.5,44.0,3.3,10.9,nt,nt,nt,nt
O=C(Nc1cccc(F)c1)N1CCCCN2[C@H](C1)[C@H](c1ccc(-c3ccccc3F)cc1)[C@@H]2CO,nt,110.4*,0.1,15.8,112.1*,93.6,11.1,33.0*
C[C@@H](NC(=O)[C@@H]1N[C@@H]2c3ccc(C4=CCCCC4)c(=O)n3C[C@@H]2[C@H]1CO)c1ccccc1,nt,100.8*,0.3,3.9,109.2*,-3.5,1.6,7.0
Cn1c(CN2CCOCC2)nnc1SCC(=O)Nc1ccc2ccccc2c1,-0.8,nt,nt,nt,nt,nt,nt,nt
C[C@H](CO)N1C[C@H](C)[C@H](CN(C)Cc2ccc3c(c2)OCO3)Oc2c(NC(=O)Nc3ccc(C(F)(F)F)cc3)cccc2C1=O,0.4,103.1*,-3.5,-20.4,107.9*,102.6*,15.4,103.5*
SMILES,IDH1 mut inh,T cruzi growth-1,GASC1 inh,Pf Dd2 growth,T cruzi growth-2,T cruzi growth-3,3T3 cytotox,NIH3T3 tox 2
CN1C(=O)c2cc(NC(=O)Cc3cccs3)ccc2OC[C@@H]2O[C@@H](CC(=O)N[C@H]3CCN(Cc4ccccc4)C3)CC[C@H]21,nt,82.2,-2.1,nt,nt,nt,nt,nt
CCC(CC)C(=O)N1c2ccccc2CCc2ccccc21,0.5,nt,nt,nt,nt,nt,nt,nt
O=[N+]([O-])c1cccc(COc2ccc(-c3cnc4ccccc4n3)cc2)c1,-0.4,nt,nt,nt,nt,nt,nt,nt
COc1ccc(NC(=O)Nc2ccc3c(c2)C(=O)N([C@@H](C)CO)C[C@H](C)[C@@H](CN(C)Cc2ccc(Cl)c(Cl)c2)OCCCC[C@H](C)O3)cc1,1.9,124.3*,0.4,-29.0,98.6*,113.4*,15.7,21.0
Cc1ccc(NC(=O)COc2ccccc2)c(NC(=O)c2cccs2)c1,-0.2,nt,nt,nt,nt,nt,nt,nt
COc1ccc(S(=O)(=O)N2CC[C@H]3[C@@H](CO)N(C)c4ccc(-c5ccccc5F)cc4[C@H]32)cc1,nt,113.7*,0.2,-48.3,112.2*,86.1,16.7,25.4
Cc1ccccc1-c1ccc([C@H]2[C@H]3CN(C(=O)Nc4cccc(F)c4)CCCCN3[C@H]2CO)cc1,nt,91.8,0.7,-29.0,nt,nt,nt,nt
C[C@@H]1CN([C@H](C)CO)C(=O)c2cccc(NC(=O)c3nc4ccccc4s3)c2O[C@H]1CN(C)Cc1ccc(C(=O)O)cc1,nt,31.3,0.1,-11.4,nt,nt,nt,nt
COc1ccc(NC(=O)N(C)C[C@H]2OCCCC[C@@H](C)Oc3ccc(N(C)C)cc3C(=O)N([C@H](C)CO)C[C@H]2C)cc1,nt,26.5,1.8,7.9,nt,nt,nt,nt
